Series [1] deals with T1, Metabotropic glutamate receptor 5 (Homo sapiens, UniProt P41594). Nature of the series: Displacement of [3H]M-MPEP from mGluR5 (unknown origin) at 1 uM measured after 60 mins relative to control. The method, boiled down:
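Rat cerebrocortical membranes or membranes from A18 cells expressing human mGlu5a, incubated with [³H]M-MPEP and test compound at 1 µM in 50 mM Tris pH 7.6 with 2 mM MgCl₂ and 2 mM CaCl₂, 60 min at 25°C. Non-specific binding was taken with […]. Result is % displacement, run in duplicate or triplicate.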
Target sequence in this assay (P41594 21-1212 limits assumed): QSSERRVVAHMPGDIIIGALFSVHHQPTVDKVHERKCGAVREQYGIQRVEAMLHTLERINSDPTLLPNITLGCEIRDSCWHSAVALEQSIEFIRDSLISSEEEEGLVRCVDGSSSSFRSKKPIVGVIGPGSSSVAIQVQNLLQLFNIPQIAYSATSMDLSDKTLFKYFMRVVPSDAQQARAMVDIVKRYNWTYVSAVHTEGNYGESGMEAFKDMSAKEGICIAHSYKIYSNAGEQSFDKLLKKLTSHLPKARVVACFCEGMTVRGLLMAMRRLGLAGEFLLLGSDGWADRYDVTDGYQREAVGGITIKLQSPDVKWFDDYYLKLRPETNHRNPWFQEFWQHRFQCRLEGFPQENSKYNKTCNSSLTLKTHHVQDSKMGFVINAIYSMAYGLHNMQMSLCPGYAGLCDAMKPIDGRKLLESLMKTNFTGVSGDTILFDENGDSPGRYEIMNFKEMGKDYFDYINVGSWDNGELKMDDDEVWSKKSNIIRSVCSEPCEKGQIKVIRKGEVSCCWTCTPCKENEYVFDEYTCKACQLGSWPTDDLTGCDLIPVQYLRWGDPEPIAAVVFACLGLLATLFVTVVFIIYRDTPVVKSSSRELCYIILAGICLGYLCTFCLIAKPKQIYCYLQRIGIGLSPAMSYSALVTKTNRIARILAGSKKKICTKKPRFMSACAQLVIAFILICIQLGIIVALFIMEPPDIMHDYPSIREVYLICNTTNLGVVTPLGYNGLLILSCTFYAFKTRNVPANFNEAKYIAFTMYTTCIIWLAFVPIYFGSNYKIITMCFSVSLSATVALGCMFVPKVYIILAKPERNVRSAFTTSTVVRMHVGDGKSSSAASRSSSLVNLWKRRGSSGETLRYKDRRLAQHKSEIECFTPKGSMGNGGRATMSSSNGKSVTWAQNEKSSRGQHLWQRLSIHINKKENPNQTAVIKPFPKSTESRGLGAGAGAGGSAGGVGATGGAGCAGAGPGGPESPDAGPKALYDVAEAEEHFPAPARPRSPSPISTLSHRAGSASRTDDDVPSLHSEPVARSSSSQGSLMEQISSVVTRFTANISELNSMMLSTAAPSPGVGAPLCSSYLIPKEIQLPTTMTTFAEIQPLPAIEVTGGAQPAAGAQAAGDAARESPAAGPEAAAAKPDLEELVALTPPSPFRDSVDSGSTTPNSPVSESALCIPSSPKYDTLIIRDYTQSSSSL
(In a radioligand displacement assay an active substance lowers the binding of a labelled ligand.)

Series [2] concerns the target T1, Metabotropic glutamate receptor 5. The experiment in a line: Displacement of [3H]M-MPEP from mGluR5 (unknown origin) measured after 60 mins. The procedure, abridged:
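The [³H]M-MPEP competition used rat cortical membranes or human mGlu5a A18 cell membranes in Tris pH 7.6 buffer with MgCl₂ and CaCl₂, 60 min at 25°C. Curves were generally 7 concentrations in duplicate or triplicate. IC50 was converted to Ki by Cheng–Prusoff, with Kd from a Scatchard plot. Non-specific binding was defined with M-MPEP.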
Target sequence in this assay (P41594 whole entry): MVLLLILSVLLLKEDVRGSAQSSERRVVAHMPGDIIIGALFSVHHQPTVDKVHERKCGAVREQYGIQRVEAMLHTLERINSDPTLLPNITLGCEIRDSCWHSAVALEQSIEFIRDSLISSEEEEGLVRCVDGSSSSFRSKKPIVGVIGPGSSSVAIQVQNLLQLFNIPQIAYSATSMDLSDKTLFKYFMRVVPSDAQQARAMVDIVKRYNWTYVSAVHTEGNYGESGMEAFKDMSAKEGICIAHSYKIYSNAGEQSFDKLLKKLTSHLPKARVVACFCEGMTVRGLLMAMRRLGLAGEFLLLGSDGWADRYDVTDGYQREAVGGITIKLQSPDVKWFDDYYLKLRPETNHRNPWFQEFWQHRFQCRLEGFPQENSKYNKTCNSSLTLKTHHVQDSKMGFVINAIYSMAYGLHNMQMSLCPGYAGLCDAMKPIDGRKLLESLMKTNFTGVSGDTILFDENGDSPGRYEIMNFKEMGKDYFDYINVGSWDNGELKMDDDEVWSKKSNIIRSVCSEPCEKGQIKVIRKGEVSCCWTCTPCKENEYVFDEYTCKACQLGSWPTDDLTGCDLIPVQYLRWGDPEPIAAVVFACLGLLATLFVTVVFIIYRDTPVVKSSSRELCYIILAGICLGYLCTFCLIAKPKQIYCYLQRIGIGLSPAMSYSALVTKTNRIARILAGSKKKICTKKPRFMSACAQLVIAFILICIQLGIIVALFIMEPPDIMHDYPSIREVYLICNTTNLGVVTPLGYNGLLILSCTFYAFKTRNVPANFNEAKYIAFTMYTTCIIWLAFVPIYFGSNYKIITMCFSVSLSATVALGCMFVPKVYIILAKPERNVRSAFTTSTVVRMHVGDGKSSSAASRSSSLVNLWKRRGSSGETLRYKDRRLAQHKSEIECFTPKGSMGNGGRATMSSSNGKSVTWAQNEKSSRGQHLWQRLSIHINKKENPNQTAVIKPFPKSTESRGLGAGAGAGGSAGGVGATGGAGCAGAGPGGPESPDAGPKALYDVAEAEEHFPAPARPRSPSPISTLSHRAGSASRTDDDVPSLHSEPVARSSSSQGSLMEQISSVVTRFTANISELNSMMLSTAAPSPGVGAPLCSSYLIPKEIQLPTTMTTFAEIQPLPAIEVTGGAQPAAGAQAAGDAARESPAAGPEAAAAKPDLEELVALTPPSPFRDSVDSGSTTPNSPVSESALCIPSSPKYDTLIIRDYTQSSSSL

The nature of series [3]: Aqueous solubility of the compound in water. It is filed as physicochemical.
A short description of series [4]: Drug level in blood of rat at 10 mg/kg, ip at 40 mins post dose. It is filed as ADME, organism-based. The settings on record: read-out: Drug uptake.
In a further series the test system is Rattus norvegicus. Nature of the series: Anxiolytic activity in ip dosed rat assessed as increase in water drinking time during punished period by Vogel punished drinking conflict test. It is filed as functional. Conditions: read-out: MED. The procedure, abridged: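 Rats were water-deprived 48 h. On test day, compound was given i.p. in 5% Tween/distilled water at 1, 3 or 10 mg/kg, n=8 per dose. A 30-s unpunished drinking period followed. Comparison to vehicle was by ANOVA with Duncan post-hoc, giving MED.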

In series [5] the target is Metabotropic glutamate receptor 1 (Homo sapiens) (UniProt Q13255). Nature of the series: Activity at mGluR1 (unknown origin).
Sequence of Metabotropic glutamate receptor 1 (Homo sapiens) (Q13255 19-1194 limits assumed): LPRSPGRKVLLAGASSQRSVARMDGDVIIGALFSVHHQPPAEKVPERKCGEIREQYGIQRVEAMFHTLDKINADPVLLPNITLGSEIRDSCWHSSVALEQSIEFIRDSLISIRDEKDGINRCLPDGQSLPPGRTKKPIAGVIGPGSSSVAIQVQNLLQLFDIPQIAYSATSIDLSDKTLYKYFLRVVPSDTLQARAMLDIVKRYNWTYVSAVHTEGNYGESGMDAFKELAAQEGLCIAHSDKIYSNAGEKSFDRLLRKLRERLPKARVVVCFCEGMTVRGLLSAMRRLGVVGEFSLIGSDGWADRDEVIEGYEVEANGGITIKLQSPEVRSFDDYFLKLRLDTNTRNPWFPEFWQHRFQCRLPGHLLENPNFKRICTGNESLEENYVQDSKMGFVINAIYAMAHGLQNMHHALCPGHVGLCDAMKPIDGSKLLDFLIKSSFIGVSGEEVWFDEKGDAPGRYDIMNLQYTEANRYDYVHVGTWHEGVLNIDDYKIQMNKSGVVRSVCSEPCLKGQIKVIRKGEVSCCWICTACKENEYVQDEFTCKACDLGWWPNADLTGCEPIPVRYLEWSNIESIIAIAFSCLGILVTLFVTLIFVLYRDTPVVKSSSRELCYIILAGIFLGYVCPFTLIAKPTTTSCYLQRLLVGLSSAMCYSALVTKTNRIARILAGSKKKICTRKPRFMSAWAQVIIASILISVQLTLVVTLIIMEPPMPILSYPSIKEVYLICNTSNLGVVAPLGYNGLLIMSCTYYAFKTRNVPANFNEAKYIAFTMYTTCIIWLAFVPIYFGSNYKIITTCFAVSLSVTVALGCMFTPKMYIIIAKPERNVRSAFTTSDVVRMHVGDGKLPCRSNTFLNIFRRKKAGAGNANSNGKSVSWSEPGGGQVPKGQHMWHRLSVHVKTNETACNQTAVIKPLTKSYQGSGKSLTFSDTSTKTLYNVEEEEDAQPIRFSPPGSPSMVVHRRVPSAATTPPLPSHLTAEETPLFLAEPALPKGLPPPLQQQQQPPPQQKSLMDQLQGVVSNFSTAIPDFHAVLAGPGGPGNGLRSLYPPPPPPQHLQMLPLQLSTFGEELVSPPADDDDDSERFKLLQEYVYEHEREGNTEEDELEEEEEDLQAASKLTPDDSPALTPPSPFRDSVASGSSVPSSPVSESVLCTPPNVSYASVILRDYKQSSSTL

Converted amounts (≈) assume the structure as drawn. The source made the active and inactive calls. No cut-off for these calls is given here. Some results are limits rather than exact numbers.

As usually defined, the inhibition is the change of the read-out against control, counted positive when it falls. In general, Ki refers to a dissociation constant, usually derived from enzyme kinetics or from competition with a known ligand. The low end stands for a stronger hold on the target, the high end for a looser hold on the target. Take `CCN(CC)c1c(S(=O)(=O)c2ccc(C)cc2)cnc2ccccc12`: the inhibition in series [1] is 78.3%. The affinity in series [2], expressed as Ki, was 0.201 µM. The like results for `CC1CCN(c2c(S(=O)(=O)c3ccccc3)cnc3ccccc23)CC1` were, in that order, 89.2% and 0.108 µM. In general, solubility refers to how much of the substance goes into solution per volume. In the case of `O=S(=O)(c1cccc(Cl)c1)c1cnc2cc(Cl)ccc2c1N1CCC(CO)CC1`, the solubility in series [3] fell in the range of 15 to 45 µM (≈ 6.77 to 20.3 µg/mL). Besides, the concentration at 40 min in series [4] came to 0.193 µg/mL. For the same compound, in the series on Rattus norvegicus, the minimal effective dose was found to be 10 mg/kg. In series [2], the Ki turned out to be 0.0309 µM. In series [3], `Cc1ccc2ncc(S(=O)(=O)c3cccc(F)c3)c(N3CCC(C)CC3)c2c1` yielded a solubility of less than 3 µM. This compound yielded an inhibition in series [1] of 94%.

`Cc1ccc(S(=O)(=O)c2cnc3ccccc3c2NCc2ccccc2)cc1` showed an inhibition in series [1] of 73.5%. The compound also showed a Ki in series [2] of 0.198 µM. On to `O=S(=O)(c1ccccc1)c1cnc2ccccc2c1N1CCCCCC1`, for which, in series [1], the inhibition came out at 79.9%. In series [2], this compound gave a Ki of 0.31 µM.

Compound `CC1CCN(c2c(S(=O)(=O)c3ccc(Cl)cc3)cnc3ccc(Cl)cc23)CC1` had an inhibition in series [1] of 92%. In addition, the Ki in series [2] was found to be 0.435 µM.

In series [1], `CC1CCN(c2c(S(=O)(=O)c3cc(F)cc(F)c3)cnc3cc(Cl)ccc23)CC1` returned an inhibition of 94%. Further, the Ki in series [2] came out at 0.0682 µM.

Turning to `CC1CCN(c2c(S(=O)(=O)c3ccc(Cl)c(Cl)c3)cnc3ccc(Cl)cc23)CC1`, the solubility in series [3] was less than 3 µM. Further, the concentration at 40 min in series [4] was 0.055 µg/mL. Moreover, the minimal effective dose in the series on Rattus norvegicus was greater than 30 mg/kg. The same compound yielded an inhibition in series [1] of 86%. Further, in series [2], the Ki was 0.103 µM. In series [3], `N#Cc1cc(F)cc(S(=O)(=O)c2cnc3cc(Cl)ccc3c2N2CCC(CO)CC2)c1` gave a solubility of 15 to 45 µM (≈ 6.9 to 20.7 µg/mL). For the same compound, the concentration at 40 min in series [4] is 0.608 µg/mL. Besides, the minimal effective dose with Rattus norvegicus was greater than 10 mg/kg. In series [2], this compound returned a Ki of 0.0241 µM.

Take `O=S(=O)(c1ccccc1)c1cnc2ccccc2c1N1CCCCC1`: the inhibition in series [1] worked out at 71.4%. The same compound yielded a Ki in series [2] of 0.307 µM. In series [1], `COc1cccc(S(=O)(=O)c2cnc3ccc(Cl)cc3c2N2CCOCC2)c1` gave an inhibition of 28%. Same read-out and setting: the value for `Cc1ccc(S(=O)(=O)c2cnc3ccc(Cl)cc3c2N2CCC(C)CC2)cc1F` was 68%.

`COc1ccc(S(=O)(=O)c2cnc3cc(Cl)ccc3c2N2CCOCC2)cc1OC` displayed an inhibition in series [1] of 4%. In series [1], `COc1ccc(S(=O)(=O)c2cnc3ccc(F)cc3c2N2CCC(C)CC2)cc1Cl` displayed an inhibition of 82%.

On to `Cc1ccc2ncc(S(=O)(=O)c3ccccc3)c(N3CCOCC3)c2c1`, for which the inhibition in series [1] turned out to be 86%. Consider `O=S(=O)(c1ccc(Cl)cc1)c1cnc2ccc(F)cc2c1N1CCOCC1`, for which the inhibition in series [1] was found to be 78%. On the same count and under the same terms, the value for `O=S(=O)(c1ccc(Cl)c(Cl)c1)c1cnc2c(F)cccc2c1N1CCOCC1` was 86%. In turn, `CC1CCN(c2c(S(=O)(=O)c3ccc(F)c(Cl)c3)cnc3cc(Cl)ccc23)CC1` had an inhibition in series [1] of 94%. On the same count and under the same terms, then `O=S(=O)(c1ccc(F)c(F)c1)c1cnc2cc(Cl)ccc2c1N1CCOCC1`, with 49%. The same measure, in the same setting: then `Cc1ccc(S(=O)(=O)c2cnc3ccc(Cl)cc3c2N2CCOCC2)cc1`, with 84%; and `CC1CCN(c2c(S(=O)(=O)c3cc(F)cc(F)c3)cnc3ccc(Cl)cc23)CC1`, with 93%. Still for that read-out and setting: the value for `O=S(=O)(c1cccc(F)c1)c1cnc2cc(Cl)ccc2c1N1CCC(CO)CC1` was 71%; that for `COc1cccc(S(=O)(=O)c2cnc3ccc(Cl)cc3c2N2CCC(C)CC2)c1` was 87%. Compound `Cc1ccc2ncc(S(=O)(=O)c3ccc(C)c(C)c3)c(N3CCC(C)CC3)c2c1` returned an inhibition in series [1] of 90%. On the same count and under the same terms, the value for `N#Cc1cccc(S(=O)(=O)c2cnc3ccc(F)cc3c2N2CCOCC2)c1` was 25%.

Consider `O=S(=O)(c1ccccc1)c1cnc2ccccc2c1N1CCN(c2ccccc2)CC1`, for which, in series [1], the inhibition worked out at 13.5%. As for `COc1cccc(S(=O)(=O)c2cnc3ccc(C)cc3c2N2CCOCC2)c1`, in series [1], the inhibition is 65%. In series [1], `COCC1CCN(c2c(S(=O)(=O)c3cccc(C#N)c3)cnc3cc(F)ccc23)CC1` returned an inhibition of 91%. Consider `COc1cccc(S(=O)(=O)c2cnc3cc(Cl)ccc3c2N2CCC(C)CC2)c1`, for which, in series [1], the inhibition was 93%. On to `Cc1ccc(S(=O)(=O)c2cnc3ccccc3c2N2CCOCC2)cc1C`, for which the result in series [5] was inactive.

With `COc1ccc(S(=O)(=O)c2cnc3cc(F)ccc3c2N2CCOCC2)cc1Cl`, the inhibition in series [1] worked out at 53%. In series [1], `CC1CCN(c2c(S(=O)(=O)c3ccc(F)cc3)cnc3cc(F)ccc23)CC1` came in with an inhibition of 74.5 to 75%. `COc1ccc(S(=O)(=O)c2cnc3ccc(Cl)cc3c2N2CCC(C)CC2)cc1OC` displayed an inhibition in series [1] of 61%. Same read-out and setting: then `COc1ccc(S(=O)(=O)c2cnc3cc(Cl)ccc3c2N2CCC(C)CC2)cc1OC`, with 93%; and `COc1ccc2ncc(S(=O)(=O)c3ccc(OC)c(Cl)c3)c(N3CCC(C)CC3)c2c1`, with 21%; and `CC1CCN(c2c(S(=O)(=O)c3cc(Cl)cc(Cl)c3)cnc3ccc(Cl)cc23)CC1`, with 88%. Same read-out and setting: the value for `NC(=O)C1CCN(c2c(S(=O)(=O)c3ccccc3)cnc3ccccc23)CC1` was 24.8%. With `Cc1ccc2ncc(S(=O)(=O)c3ccc(C)c(Cl)c3)c(N3CCOCC3)c2c1`, the inhibition in series [1] is 75%. In series [3], `CC1CCN(c2c(S(=O)(=O)c3ccc(Cl)c(Cl)c3)cnc3ccc(F)cc23)CC1` displayed a solubility of less than 3 µM. Besides, in series [4], the concentration at 40 min was determined as 0.046 µg/mL. The minimal effective dose in the series with Rattus norvegicus amounted to 30 mg/kg. In series [1], this compound had an inhibition of 91%. Moreover, the affinity in series [2] corresponds to a Ki of 0.0556 µM.

As to `O=S(=O)(c1cccc(F)c1)c1cnc2c(F)cccc2c1N1CCOCC1`, the inhibition in series [1] was 23%.

In turn, `Cc1ccc(S(=O)(=O)c2cnc3ccc(F)cc3c2N2CCOCC2)cc1F` returned an inhibition in series [1] of 28%. Same read-out and setting: then `O=S(=O)(c1ccc(F)cc1)c1cnc2cc(Cl)ccc2c1N1CCOCC1`, with 14%.

As to `CC1CCN(c2c(S(=O)(=O)c3ccc(F)cc3)cnc3cc(Cl)ccc23)CC1`, in series [1], the inhibition was 91%.

`CC1CCN(c2c(S(=O)(=O)c3ccc(Cl)c(Cl)c3)cnc3c(F)cccc23)CC1` displayed an inhibition in series [1] of 95%. Still for that read-out and setting: the value for `CC1CCN(c2c(S(=O)(=O)c3cccc(F)c3)cnc3c(F)cccc23)CC1` was 62%; that for `CC1CCN(c2c(S(=O)(=O)c3ccc(F)c(Cl)c3)cnc3cc(F)ccc23)CC1` was 94%; that for `Cc1ccc(S(=O)(=O)c2cnc3c(F)cccc3c2N2CCOCC2)cc1F` was 73%. In series [1], `COc1ccc2ncc(S(=O)(=O)c3ccccc3)c(N3CCOCC3)c2c1` registered an inhibition of 65%. Still for that read-out and setting: then `Cc1cc(C)cc(S(=O)(=O)c2cnc3cc(Cl)ccc3c2N2CCOCC2)c1`, with 24%; and `CN1CCN(c2c(S(=O)(=O)c3ccccc3)cnc3ccccc23)CC1`, with 7.7%; and `O=S(=O)(c1cc(Cl)cc(Cl)c1)c1cnc2ccc(Cl)cc2c1N1CCOCC1`, with 14%. On the same count and under the same terms, then `Cc1cc(C)cc(S(=O)(=O)c2cnc3ccc(F)cc3c2N2CCC(C)CC2)c1`, with 83%; and `Cc1ccc2ncc(S(=O)(=O)c3ccc(Cl)c(Cl)c3)c(N3CCOCC3)c2c1`, with 76%. On the same count and under the same terms, then `COc1ccc(S(=O)(=O)c2cnc3ccc(Cl)cc3c2N2CCOCC2)cc1Cl`, with 33%. In series [1], `O=S(=O)(c1ccc(F)cc1)c1cnc2ccc(F)cc2c1N1CCOCC1` had an inhibition of 2%. The same measure, in the same setting: then `CC1CCN(c2c(S(=O)(=O)c3ccc(C#N)cc3)cnc3ccc(F)cc23)CC1`, with 75%; and `O=S(=O)(c1cccc(F)c1)c1cnc2cc(F)ccc2c1N1CCSCC1`, with 62.7%; and `CC1CCN(c2c(S(=O)(=O)c3cccc(Cl)c3)cnc3ccc(F)cc23)CC1`, with 92%.

With `Cc1ccc(S(=O)(=O)c2cnc3c(F)cccc3c2N2CCOCC2)cc1`, in series [1], the inhibition was found to be 23%. As to `COc1ccc(S(=O)(=O)c2cnc3ccc(C)cc3c2N2CCC(C)CC2)cc1`, the inhibition in series [1] was found to be 62%. In series [1], `Cc1ccc(S(=O)(=O)c2cnc3c(F)cccc3c2N2CCC(C)CC2)cc1F` gave an inhibition of 93%. With `CC1CCN(c2c(S(=O)(=O)c3ccccc3)cnc3ccc(F)cc23)CC1`, the inhibition in series [1] is 40%. Same read-out and setting: then `COc1ccc(S(=O)(=O)c2cnc3ccc(F)cc3c2N2CCC(C)CC2)cc1`, with 85%. The same measure, in the same setting: then `CC1CCN(c2c(S(=O)(=O)c3cc(Cl)cc(Cl)c3)cnc3cc(Cl)ccc23)CC1`, with 93%.

Source of the values: ChEMBL document CHEMBL4052615, “Discovery of 4-amino-3-arylsulfoquinolines, a novel non-acetylenic chemotype of metabotropic glutamate 5 (mGlu5) receptor negative allosteric modulators” (Eur J Med Chem, 2017).
